# Source: ChEMBL document CHEMBL5696444 (Nat Commun, 2017)
# The source made the active and inactive calls. The rule behind the calls is not given here.
# Experiments:
# [1] = target: Dual specificity protein kinase CLK2 (Homo sapiens, UniProt P49760); assay: Inhibition of N-terminal FLAG-tagged human CLK2 using ULight MBP peptide as substrate incubated for 10 mins in presence of ATP incubated for 45 mins by LANCE Ultra kinase assay
# [2] = target: Dual specificity protein kinase CLK1 (Homo sapiens) (UniProt P49759); assay: Inhibition of CLK (unknown origin) in human HCT-116 cells assessed as phospho SR level at 10 uM incubated for 6 hrs by immunoblot analysis; format: cell-based
# Chain of Dual specificity protein kinase CLK1 (Homo sapiens) (P49759 whole entry, looked up): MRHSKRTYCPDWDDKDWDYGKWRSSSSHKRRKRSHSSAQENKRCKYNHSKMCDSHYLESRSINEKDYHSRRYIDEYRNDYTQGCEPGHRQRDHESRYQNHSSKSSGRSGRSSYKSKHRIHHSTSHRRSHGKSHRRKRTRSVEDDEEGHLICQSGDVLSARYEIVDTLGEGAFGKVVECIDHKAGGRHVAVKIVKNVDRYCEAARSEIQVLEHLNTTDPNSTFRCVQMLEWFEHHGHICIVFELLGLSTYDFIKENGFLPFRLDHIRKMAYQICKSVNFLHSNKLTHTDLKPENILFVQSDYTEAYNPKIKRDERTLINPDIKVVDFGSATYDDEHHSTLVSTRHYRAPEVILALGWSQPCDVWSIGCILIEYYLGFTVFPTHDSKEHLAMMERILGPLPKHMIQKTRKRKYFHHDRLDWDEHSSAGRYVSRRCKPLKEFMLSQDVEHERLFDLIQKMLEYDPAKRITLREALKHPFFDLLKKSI
# In short: (§1)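 HCT116 cells were exposed to compound for 3 or 6 h, then lysed in 1× SDS sample buffer (0.16% SDS, Tris-HCl pH 6.8) and boiled 5 min. Lysates were run on 5–15% or 4–12% gradient gels and transferred to nitrocellulose or PVDF. Membranes were blocked in 5% milk or 3% BSA/TBS-T and probed overnight at 4 °C with anti-SR protein (16H3) or anti-phospho-SR (1H4, 1/1000), with GAPDH as loading control.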
# [3] = target: Dual specificity protein kinase CLK1 (Homo sapiens) (UniProt P49759); assay: Inhibition of CLK (unknown origin) in human HCT-116 cells assessed as SRSF1 level at 10 uM incubated for 6 hrs by immunoblot analysis; format: cell-based; in short: as §1
# [4] = system: HCT-116; assay: Cytotoxicity against human HCT-116 cells assessed as inhibition of cell viability incubated for > 24 hrs; format: functional
# [5] = target: Dual specificity protein kinase CLK1 (Homo sapiens) (UniProt P49759); assay: Inhibition of CLK (unknown origin) in human HCT-116 cells assessed as SRSF4 level at 10 uM incubated for 6 hrs by immunoblot analysis; format: cell-based; in short: as §1
# [6] = target: Dual specificity protein kinase CLK1 (Homo sapiens) (UniProt P49759); assay: Inhibition of CLK (unknown origin) in human HCT-116 cells assessed as SRSF6 level at 10 uM incubated for 6 hrs by immunoblot analysis; format: cell-based; in short: as §1
# Chain of Dual specificity protein kinase CLK2 (P49760 whole entry): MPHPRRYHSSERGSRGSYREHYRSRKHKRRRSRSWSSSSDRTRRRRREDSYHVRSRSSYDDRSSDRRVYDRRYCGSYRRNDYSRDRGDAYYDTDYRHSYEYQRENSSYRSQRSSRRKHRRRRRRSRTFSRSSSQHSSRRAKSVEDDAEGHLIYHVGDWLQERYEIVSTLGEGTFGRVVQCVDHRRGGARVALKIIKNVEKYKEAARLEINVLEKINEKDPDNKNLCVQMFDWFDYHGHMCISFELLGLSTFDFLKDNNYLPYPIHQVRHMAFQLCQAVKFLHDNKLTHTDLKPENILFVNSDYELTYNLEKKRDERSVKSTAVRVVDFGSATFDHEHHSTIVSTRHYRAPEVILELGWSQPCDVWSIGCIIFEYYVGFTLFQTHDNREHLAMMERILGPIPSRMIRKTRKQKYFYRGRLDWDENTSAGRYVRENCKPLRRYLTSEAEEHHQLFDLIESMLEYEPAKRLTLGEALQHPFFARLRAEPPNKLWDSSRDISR
compound,measurement,setting,value
CCN1CCN(C(=O)C(C)(C)c2ccc(C(=O)Nc3cn4cc(-c5ccncc5)ccc4n3)cc2)CC1,IC50,[1],15 nM
CC(C)(CCc1nn[nH]n1)c1ccc(C(=O)Nc2cn3cc(-c4ccncc4)ccc3n2)cc1,IC50,[1],50 nM
CC(C)(CCc1nn[nH]n1)c1ccc(C(=O)Nc2cn3cc(C(F)(F)F)ccc3n2)cc1,IC50,[1],360 nM
CCOC(=O)c1c(/C(C#N)=C\N)c2ccc(Cl)c(Cl)c2n1C,inhibition,[2],Active
same,inhibition,[3],Active
same,GI,[4],>50 µM
same,inhibition,[5],Active
same,inhibition,[6],Active
CC(C)(C(=O)N1CCNCC1)c1ccc(C(=O)Nc2cn3cc(-c4ccncc4)ccc3n2)cc1,IC50,[1],150 nM
